Test results taken from ChEMBL document CHEMBL1147902, “Phosphonoxins: rational design and discovery of a potent nucleotide anti-Giardia agent” (Bioorg Med Chem Lett, 2007).
Converted amounts (≈) assume the structure as drawn.

Assays:
[1] = test system: Giardia intestinalis; test: Cyst formation in Giardia lamblia WB6 at 10 uM relative to control; settings: Giardia duodenalis
[2] = Toxicity in MDBK cells; format: cell-based; settings: Bos taurus
[3] = test system: Giardia intestinalis; test: Antiprotozoal activity against Giardia lamblia WB6 trophozoites after 48 hrs; format: functional; settings: Giardia duodenalis, WB6, 48 h
In short: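 Trophozoites of strain WB-6 cultured anaerobically 48 h with 2-fold serial drug dilutions, triplicate wells; viability read by XTT reagent.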

| MIC [3] [µM] | SMILES | level, % of control at 10 µM [1] [%] | EC50 [2] [µM] |
| --- | --- | --- | --- |
| 20 (≈ 9.31 µg/mL) | O=c1ccn(C[C@@H]2O[C@H](COP(=O)(O)CCCN3C[C@H](O)[C@@H](O)C3)[C@@H](O)[C@H]2O)c(=O)[nH]1 | 22.9 | > 250 |
| > 20 | O=c1ccn(C[C@@H]2O[C@H](COP(=O)(O)CN3C[C@@H](O)[C@H](O)C3)[C@@H](O)[C@H]2O)c(=O)[nH]1 |  | > 250 |
| > 20 | CCOP(=O)(CCN(CCOC(C)=O)CCOC(C)=O)OCC |  | > 250 |
| > 10 | O=c1ccn(C[C@@H]2O[C@H](COP(=O)(O)CCN(CCO)CCO)[C@@H](O)[C@H]2O)c(=O)[nH]1 | 72.2 | > 250 |
| > 10 | CC(=O)OCCN(CCOC(C)=O)CCP(=O)(O)OC[C@H]1O[C@@H](Cn2ccc(=O)[nH]c2=O)[C@H](O)[C@@H]1O | 27.4 | > 250 |
| > 20 | O=c1ccn(C[C@@H]2O[C@H](COP(=O)(O)CCN3CCCC3)[C@@H](O)[C@H]2O)c(=O)[nH]1 |  | > 250 |
| > 10 | CC(=O)OCCN(CCO)CCP(=O)(O)OC[C@H]1O[C@@H](Cn2ccc(=O)[nH]c2=O)[C@H](O)[C@@H]1O | 35.6 | > 250 |
| > 20 | O=C1[C@@H](O)[C@H](O)C(=O)N1CCP(=O)(O)OC[C@H]1O[C@@H](Cn2ccc(=O)[nH]c2=O)[C@H](O)[C@@H]1O | 28.7 | > 250 |
| 20 (≈ 9.63 µg/mL) | O=c1ccn(C[C@@H]2O[C@H](COP(=O)(O)COCCN3C[C@@H](O)[C@H](O)C3)[C@@H](O)[C@H]2O)c(=O)[nH]1 | 17.2 | > 250 |
| > 20 | O=c1ccn(C[C@@H]2O[C@H](COP(=O)(O)CCNCCO)[C@@H](O)[C@H]2O)c(=O)[nH]1 |  | > 250 |
| 0.48 (≈ 0.217 µg/mL) | O=c1ccn(C[C@@H]2O[C@H](COP(=O)(O)CCN3C[C@H](O)[C@@H](O)C3)[C@@H](O)[C@H]2O)c(=O)[nH]1 | 5.73 | > 250 |

| SMILES | MIC [3] [µM] | level, % of control at 10 µM [1] [%] | EC50 [2] [µM] |
| --- | --- | --- | --- |
| CCOP(=O)(CCNCCOC(C)=O)OCC | > 20 |  | > 250 |
| NCP(=O)(O)OC[C@H]1O[C@@H](n2ccc(=O)[nH]c2=O)[C@H](O)[C@@H]1O | > 20 | 34.4 | > 250 |
| NCCP(=O)(O)OC[C@H]1O[C@@H](n2ccc(=O)[nH]c2=O)[C@H](O)[C@@H]1O | > 10 | 14.9 | > 250 |
